Experimental findings from ChEMBL document CHEMBL5046302, “Identification and Evaluation of Brominated Carbazoles as a Novel Antibiotic Adjuvant Scaffold in MRSA” (2022) are described below.

Calls of active or inactive are those of the source. No cut-off for these calls is given here. Some results are limits rather than exact numbers.

Holding throughout (assay type): functional
For experiment [1], the system named is Staphylococcus aureus. The experiment in a line: Upregulation of mecA gene expression in methicillin-resistant Staphylococcus aureus USA100 by RT-PCR method.
Experiment [2] deals with Staphylococcus aureus. The experiment in a line: Upregulation of mecA gene expression in methicillin-resistant Staphylococcus aureus COL by RT-PCR method.
The test system of experiment [3] is Staphylococcus aureus. Put plainly: Upregulation of blaZ gene expression in methicillin-resistant Staphylococcus aureus USA100 by RT-PCR method.
The test system of experiment [4] is Staphylococcus aureus. Put plainly: Antibacterial activity against methicillin-resistant Staphylococcus aureus USA300 assessed as inhibition of bacterial growth after 18 hrs in presence of oxacillin by CLSI protocol based broth microdilution assay.
Experiment [5] deals with Staphylococcus aureus. The experiment in a line: Upregulation of mecA gene expression in methicillin-resistant Staphylococcus aureus ATCC 43300 by RT-PCR method.
The subject of experiment [6] is Staphylococcus aureus. The experiment in a line: Antibacterial activity against methicillin-resistant Staphylococcus aureus USA100 assessed as inhibition of bacterial growth after 18 hrs in presence of oxacillin by CLSI protocol based broth microdilution assay.
Experiment [7] relates to Staphylococcus aureus. Put plainly: Upregulation of mecA gene expression in methicillin-resistant Staphylococcus aureus USA300 by RT-PCR method.
Experiment [8] has as its system Staphylococcus aureus. The experiment in a line: Antibacterial activity against methicillin-resistant Staphylococcus aureus COL assessed as inhibition of bacterial growth after 18 hrs in presence of oxacillin by CLSI protocol based broth microdilution assay.
For experiment [9], the system named is Staphylococcus aureus. The experiment in a line: Antibacterial activity against methicillin-resistant Staphylococcus aureus USA300 harboring stk1 deletion mutant co-transfected with a plasmid bearing stk1 assessed as inhibition of bacterial growth after 18 hrs in presence of oxacillin by CLSI protocol based broth microdilution assay. The essentials:
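USA300 Δstk1 strain carrying induced stk1 (Δ/+stk1). […] Fold change in MIC taken relative to oxacillin alone.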

Experiment [10] concerns Staphylococcus aureus. The experiment in a line: Upregulation of blaZ gene expression in methicillin-resistant Staphylococcus aureus ATCC 43300 by RT-PCR method.
Experiment [11] deals with Staphylococcus aureus. The experiment in a line: Antibacterial activity against methicillin-resistant Staphylococcus aureus ATCC 43300 assessed as inhibition of bacterial growth after 18 hrs by CLSI protocol based broth microdilution assay. Summed up:
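Broth microdilution MIC of carbazole alone vs MRSA ATCC 43300, tested up to 200 μM.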

Experiment [12] relates to Staphylococcus aureus. Put plainly: Antibacterial activity against methicillin-resistant Staphylococcus aureus USA300 harboring stk1 deletion mutant assessed as inhibition of bacterial growth after 18 hrs in presence of oxacillin by CLSI protocol based broth microdilution assay. The essentials:
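USA300 Δstk1 mutant. Oxacillin MIC (µg mL⁻¹) was read with each carbazole held at a fixed 25 or 50 µM, and compared with oxacillin alone in the same strain. Fold change in MIC was taken as alone over cotreated. The parent USA300 and the stk1-complemented (Δ/+stk1) strains were run alongside.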

In experiment [13] the test system is Staphylococcus aureus. The experiment in a line: Potentiation of oxacillin induced antibacterial activity against methicillin-resistant Staphylococcus aureus COL assessed as fold change in oxacillin MIC at 50 uM after 18 hrs by CLSI protocol based broth microdilution assay.
Experiment [14] relates to Staphylococcus aureus. The experiment in a line: Potentiation of oxacillin induced antibacterial activity against methicillin-resistant Staphylococcus aureus ATCC 43300 assessed as oxacillin MIC at 25 uM after 18 hrs by CLSI protocol based broth microdilution assay.
The subject of experiment [15] is Staphylococcus aureus. The experiment in a line: Potentiation of oxacillin induced antibacterial activity against methicillin-resistant Staphylococcus aureus USA300 assessed as fold change in oxacillin MIC at 50 uM after 18 hrs by CLSI protocol based broth microdilution assay.
In experiment [16] the test system is Staphylococcus aureus. Put plainly: Potentiation of oxacillin induced antibacterial activity against methicillin-resistant Staphylococcus aureus USA 100 assessed as fold change in oxacillin MIC at 50 uM after 18 hrs by CLSI protocol based broth microdilution assay.
Experiment [17] deals with Staphylococcus aureus. Put plainly: Potentiation of oxacillin induced antibacterial activity against methicillin-resistant Staphylococcus aureus USA100 assessed as oxacillin MIC at 50 uM after 18 hrs by CLSI protocol based broth microdilution assay.
Experiment [18] has as its system Staphylococcus aureus. The experiment in a line: Potentiation of oxacillin induced antibacterial activity against methicillin-resistant Staphylococcus aureus COL assessed as oxacillin MIC at 50 uM after 18 hrs by CLSI protocol based broth microdilution assay.
The test system of experiment [19] is Staphylococcus aureus. The experiment in a line: Potentiation of oxacillin induced antibacterial activity against methicillin-resistant Staphylococcus aureus USA300 assessed as oxacillin MIC at 50 uM after 18 hrs by CLSI protocol based broth microdilution assay.
The subject of experiment [20] is Staphylococcus aureus. The experiment in a line: Potentiation of oxacillin induced antibacterial activity against methicillin-resistant Staphylococcus aureus ATCC 43300 assessed as fold change in oxacillin MIC at 10 uM after 18 hrs by CLSI protocol based broth microdilution assay.
Experiment [21] deals with Staphylococcus aureus. The experiment in a line: Potentiation of oxacillin induced antibacterial activity against methicillin-resistant Staphylococcus aureus USA100 assessed as oxacillin MIC at 10 uM after 18 hrs by CLSI protocol based broth microdilution assay.
Experiment [22] relates to Staphylococcus aureus. Put plainly: Potentiation of oxacillin induced antibacterial activity against methicillin-resistant Staphylococcus aureus USA300 assessed as oxacillin MIC at 10 uM after 18 hrs by CLSI protocol based broth microdilution assay.
For experiment [23], the system named is Staphylococcus aureus. Put plainly: Potentiation of oxacillin induced antibacterial activity against methicillin-resistant Staphylococcus aureus USA100 assessed as fold change in oxacillin MIC at 10 uM after 18 hrs by CLSI protocol based broth microdilution assay.
In experiment [24] the test system is Staphylococcus aureus. The experiment in a line: Potentiation of oxacillin induced antibacterial activity against methicillin-resistant Staphylococcus aureus COL assessed as oxacillin MIC at 10 uM after 18 hrs by CLSI protocol based broth microdilution assay.
The test system of experiment [25] is Staphylococcus aureus. Put plainly: Potentiation of oxacillin induced antibacterial activity against methicillin-resistant Staphylococcus aureus USA300 assessed as fold change in oxacillin MIC at 10 uM after 18 hrs by CLSI protocol based broth microdilution assay.
For experiment [26], the system named is Staphylococcus aureus. The experiment in a line: Potentiation of oxacillin induced antibacterial activity against methicillin-resistant Staphylococcus aureus COL assessed as fold change in oxacillin MIC at 10 uM after 18 hrs by CLSI protocol based broth microdilution assay.
Experiment [27] relates to Staphylococcus aureus. The experiment in a line: Potentiation of oxacillin induced antibacterial activity against methicillin-resistant Staphylococcus aureus ATCC 43300 assessed as oxacillin MIC at 10 uM after 18 hrs by CLSI protocol based broth microdilution assay.
Experiment [28] has as its system Staphylococcus aureus. The experiment in a line: Potentiation of oxacillin induced antibacterial activity against methicillin-resistant Staphylococcus aureus ATCC 43300 assessed as oxacillin MIC at 50 uM after 18 hrs by CLSI protocol based broth microdilution assay.
Experiment [29] deals with Staphylococcus aureus. Put plainly: Potentiation of oxacillin induced antibacterial activity against methicillin-resistant Staphylococcus aureus ATCC 43300 assessed as fold change in oxacillin MIC at 50 uM after 18 hrs by CLSI protocol based broth microdilution assay.

On to `Cc1onc(-c2ccccc2)c1C(=O)N[C@@H]1C(=O)N2[C@@H]1SC(C)(C)[C@@H]2C(=O)O` [OXACILLIN], for which the result with Staphylococcus aureus [1], in the experiment on Staphylococcus aureus [2], in the experiment on Staphylococcus aureus [3], with Staphylococcus aureus [5], with Staphylococcus aureus [7] and with Staphylococcus aureus [10] was Active. Also, the minimum inhibitory concentration (MIC) in the experiment with Staphylococcus aureus [4] was 32 mg/L; in the experiment on Staphylococcus aureus [6], 256 mg/L; in the experiment with Staphylococcus aureus [8], 512 mg/L; in the experiment with Staphylococcus aureus [9], 4 mg/L; in the experiment on Staphylococcus aureus [11], 32 mg/L; in the experiment with Staphylococcus aureus [12] it was 0.25 mg/L.
As to `CC(C(=O)O)c1ccc2c(c1)[nH]c1ccc(Cl)cc12` (centres undefined) [CARPROFEN], the “fold change (FC)” value in the experiment on Staphylococcus aureus [13], in the experiment with Staphylococcus aureus [15] and with Staphylococcus aureus [16] was 1 throughout. For the same compound, the MIC in the experiment with Staphylococcus aureus [14] is 32 mg/L; in the experiment with Staphylococcus aureus [17] it was 256 mg/L; in the experiment with Staphylococcus aureus [11], 100 µM; in the experiment on Staphylococcus aureus [18], 512 mg/L; with Staphylococcus aureus [19], 16 mg/L.
Turning to `Clc1ccc2[nH]c3ccc(Cl)cc3c2c1`, the “fold change (FC)” value with Staphylococcus aureus [20] is listed as 1; in the experiment on Staphylococcus aureus [23], 1; in the experiment with Staphylococcus aureus [25] it was 2; in the experiment on Staphylococcus aureus [26], 4. For the same compound, the minimum inhibitory concentration (MIC) in the experiment with Staphylococcus aureus [21] is 256 mg/L; in the experiment with Staphylococcus aureus [22], 16 mg/L; in the experiment with Staphylococcus aureus [11], 50 µM; in the experiment with Staphylococcus aureus [24], 128 mg/L; with Staphylococcus aureus [27] it was 16 mg/L.
In the case of `CC1(C)S[C@@H]2[C@H](NC(=O)[C@H](N)c3ccccc3)C(=O)N2[C@H]1C(=O)O` [AMPICILLIN], the minimum inhibitory concentration (MIC) with Staphylococcus aureus [4] turned out to be 8 mg/L; in the experiment on Staphylococcus aureus [6] it was 32 mg/L; with Staphylococcus aureus [8] it was 32 mg/L; in the experiment with Staphylococcus aureus [11], 32 mg/L.
Take `Brc1ccc2c(c1)[nH]c1cc(Br)ccc12`: the “fold change (FC)” value with Staphylococcus aureus [13] turned out to be 2; in the experiment with Staphylococcus aureus [15], 4; in the experiment on Staphylococcus aureus [16] it was 4; with Staphylococcus aureus [29], 4. Moreover, the minimum inhibitory concentration (MIC) in the experiment with Staphylococcus aureus [17] is 64 mg/L; in the experiment with Staphylococcus aureus [11] it was greater than 200 µM; in the experiment with Staphylococcus aureus [18] it was 256 mg/L; in the experiment on Staphylococcus aureus [19], 8 mg/L; in the experiment with Staphylococcus aureus [28] it was 8 mg/L.
As for `Brc1ccc2c(c1)[nH]c1ccccc12`, the “fold change (FC)” value in the experiment with Staphylococcus aureus [13] turned out to be 1; in the experiment on Staphylococcus aureus [15], 1; in the experiment with Staphylococcus aureus [16], 2; with Staphylococcus aureus [29] it was 2. Also, the minimal inhibitory concentration (MIC) in the experiment on Staphylococcus aureus [17] is 128 mg/L; with Staphylococcus aureus [11], greater than 200 µM; with Staphylococcus aureus [18], 512 mg/L; with Staphylococcus aureus [19], 32 mg/L; with Staphylococcus aureus [28] it was 16 mg/L.
As for `Oc1cccc2[nH]c3ccccc3c12`, the “fold change (FC)” value in the experiment on Staphylococcus aureus [13], with Staphylococcus aureus [15], in the experiment on Staphylococcus aureus [16] and in the experiment on Staphylococcus aureus [29] was 1 throughout. Besides, the MIC in the experiment with Staphylococcus aureus [17] was 256 mg/L; in the experiment with Staphylococcus aureus [11], greater than 200 µM; in the experiment with Staphylococcus aureus [18] it was 512 mg/L; in the experiment on Staphylococcus aureus [19] it was 32 mg/L; with Staphylococcus aureus [28] it was 32 mg/L.
As for `CC(C)(O/N=C(\C(=O)N[C@@H]1C(=O)N2C(C(=O)[O-])=C(C[n+]3ccccc3)CS[C@H]12)c1csc(N)n1)C(=O)O` [CEFTAZIDIME], the minimum inhibitory concentration (MIC) with Staphylococcus aureus [4] came to 512 mg/L; in the experiment with Staphylococcus aureus [6], 1020 mg/L; in the experiment with Staphylococcus aureus [8], 1020 mg/L; in the experiment on Staphylococcus aureus [11], 128 mg/L.
